Compound activity (PubChem BioAssay)
Most compounds without a hit are left out; they make up all but 4.6% or so of the library.
NCF1 inh – inhibitors of human p47phox binding; p47phox/p22phox peptide binding, fluorescence polarization, 2 h; inhibition, % at 24.7 µM; 220,000 tested, 0.53% active;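 active = inhibition above about 30%, limit read from the data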
Target sequence (P14598 whole entry, looked up): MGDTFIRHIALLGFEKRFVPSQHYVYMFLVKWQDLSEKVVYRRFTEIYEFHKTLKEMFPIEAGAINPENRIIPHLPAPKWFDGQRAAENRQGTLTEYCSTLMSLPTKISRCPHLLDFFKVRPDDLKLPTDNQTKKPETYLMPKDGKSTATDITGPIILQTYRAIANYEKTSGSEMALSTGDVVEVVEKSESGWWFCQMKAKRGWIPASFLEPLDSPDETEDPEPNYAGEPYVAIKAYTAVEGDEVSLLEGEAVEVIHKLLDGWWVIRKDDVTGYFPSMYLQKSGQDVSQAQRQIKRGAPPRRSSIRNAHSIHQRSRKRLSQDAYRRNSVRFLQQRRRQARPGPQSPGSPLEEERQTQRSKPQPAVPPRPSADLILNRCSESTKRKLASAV
Hck-Nef inh – blocks Nef-activated human Hck kinase. 220,000 tested, 0.68% active. Recombinant Hck-YEEI plus Nef, Z-Lyte FRET kinase assay. inhibition, % at 20 µM;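 active = Hck-Nef kinase inhibition above about 50%, limit read from the data; inactive = inhibition below that limit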
RAM network inh – blocks the yeast RAM network; S. cerevisiae dse1pr::URA3 reporter, 5-FOA growth OD615, 2 d; analog-sensitive cbk1-as2 kinase mutant strain; inhibition, % at 50 µM; 190,000 tested, 1.8% active;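 active = inhibition above a set limit, 3 SD over mean compound inhibition, cut at about 8.4% in these data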;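 note: inhibition rescues growth on 5-FOA so higher OD means more RAM inhibition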
Arbovirus inh – arbovirus infection inhibition; inhibition, % at 10 µM; arbovirus infection cell-based antiviral screen; 200,000 tested, 0.37% active; in the data active = inhibition above about 30%
Biofilm kill mix – mixture kills Candida albicans biofilm cells; C. albicans biofilm persisters + clotrimazole, fluorescence viability; primary screen in compound mixtures of four per well; inhibition, % at 7.6 µM; 120,000 tested, 0.02% active; AID 1242;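 active = inhibition above 30.3% in the primary screen of four-compound pools, then above 30% when the compound was retested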;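 note: compounds exposed to preformed 24 h biofilms for 48 h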
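Incubation: 24 h biofilm formation, then 48 h compound exposure, 37 °C | Material: C. albicans biofilms | Buffer or medium: RPMI/MOPS medium, pH 7.0 | Measured by: 2-h Alamar Blue fluorescence, 535/590 nm excitation/emission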
WT yeast gro inh – growth inhibition of WT yeast, mitochondrial fusion screen. mitochondrial fusion phenotypic screen, WT strain. AID 1362. 190,000 tested, 2.1% active. inhibition, % at 10 µM; in the data active = inhibition above about 58%; tested in S. cerevisiae
Of the large screens only hits and unclear results are named; the others gave an inactive call.

O=C(Nc1ccccc1C(=O)O)c1cccc(NC(=O)c2ccc(Br)o2)c1	Arbovirus inh 32 (no result: Biofilm kill mix)
CNc1ccccc1C(=O)OCC(=O)c1ccc(F)cc1	none
Cc1ccc(C(=O)c2c(NC(=O)c3cccnc3)sc3c2CCCC3)cc1	WT yeast gro inh 61 (no result: Biofilm kill mix)
Cc1[nH]c2ccccc2c1NC(=O)CN1CCN(C(=O)c2ccco2)CC1	none (no result: RAM network inh, Arbovirus inh, WT yeast gro inh)
CCOc1ccc(-n2cc(C(=O)c3cc(Cl)ccc3O)cc(C#N)c2=O)cc1	WT yeast gro inh 59
COCCOC(=O)c1c(C)oc2ccc(OS(C)(=O)=O)cc12	none
CCOC(=O)CSc1nnc(CSc2nc3sc4c(c3c(=O)[nH]2)CCC4)n1-c1ccccc1	none (no result: Biofilm kill mix)
O=C(NCc1ccc(-c2csnn2)cc1)c1cccs1	none (no result: RAM network inh, Arbovirus inh, WT yeast gro inh)
COc1ccc(NC(=O)COC(=O)CCNS(=O)(=O)c2ccc(Cl)cc2)cc1	none (no result: RAM network inh, Arbovirus inh, WT yeast gro inh)
COc1ccc(C2=NN(C(=O)c3cccs3)C(c3ccc(OC)cc3)C2)cc1 (stereo not given)	none
CCNC(=S)N/N=C(\C)c1ccc2ccccc2c1	WT yeast gro inh 72
CCN(CC)S(=O)(=O)c1ccc(NN=C2CCN(C)CC2)c([N+](=O)[O-])c1	none
CC(C)=C1C2CCC1C1C(=O)N(c3nccs3)C(=O)C21 (stereo not given)	none
Cc1nn(-c2nc(-c3ccco3)cc(C(F)(F)F)n2)c(C)c1Br	none (no result: Biofilm kill mix)
COc1ccc(CCNC(=O)COC(=O)c2cc(S(=O)(=O)NCc3ccccc3)ccc2O)cc1OC	none (no result: RAM network inh, Arbovirus inh, WT yeast gro inh)
O=C(Nc1ccccn1)c1csc2c1CCCC2	WT yeast gro inh 72
CC(C)OCCCn1c(=NC(=O)c2ccncc2)c(C#N)cc2c(=O)n3ccccc3nc21	Hck-Nef inh 109 (not shown: Biofilm kill mix)
COC(=O)C1=C(C)N(C)C(=S)N(C)C1c1cccc(Br)c1 (stereo not given)	none
Cc1cc(C)n(CCc2nc(-c3ccc(-c4ccccc4)cc3)cs2)n1	RAM network inh 8.7
COc1ccc(C(C)=O)cc1CSc1nnc(Nc2ccc(C)cc2C)s1	WT yeast gro inh 61
CCCCNC(=O)CCC(=O)Nc1ccc2nc(N3CCCCC3)cc(C)c2c1	Hck-Nef inh 69
Cc1ccc(NS(=O)(=O)c2ccc(Br)s2)cc1S(=O)(=O)N1CCOCC1	none
COc1ccc(-c2cnnn2-c2ccc(NC(=O)c3ccc(S(=O)(=O)N4CCCCC4)cc3)cc2)cc1	RAM network inh 9.8
COc1ccccc1-c1ccc(=O)n(CC(=O)NCc2cccs2)n1	none
Cc1cc2[nH]cnc2c([N+](=O)[O-])c1C	none
COc1cc(/C=N/NC(=O)c2ccc(CN3c4cccc5cccc(c45)S3(=O)=O)cc2)cc(OC)c1O	NCF1 inh 36
CC(C)Cn1c(-c2csc3c2CCCC3)n[nH]c1=S	none (no result: Biofilm kill mix)
O=C(CSc1nc2ccccc2s1)Nc1ccc(Cl)c(S(=O)(=O)N2CCOCC2)c1	RAM network inh 9.9
Cc1ccc(S(=O)(=O)CNC(=S)c2cccc(Cl)c2)cc1	WT yeast gro inh 69
CC(=O)N(/N=C/c1cccc(C)c1)c1nc(-c2ccc(Br)cc2)cs1	none (no result: Biofilm kill mix)
CNC(=S)N/N=C(\C)c1ccc(C(C)(C)C)cc1	WT yeast gro inh 75
COc1ccc(C(C)=O)cc1COc1ccc([N+](=O)[O-])c(C)c1	RAM network inh 8.6
CC(OC(=O)c1ccccc1Oc1ccccc1)C(=O)NC1CC1 (stereo not given)	none
CCOc1ccccc1CNC(=O)c1ccc(Sc2ccc(Cl)cc2)c(NC(C)=O)c1	WT yeast gro inh 65
CCCn1c(NCc2cc(C)ccc2O)nc2ccccc21	Arbovirus inh 36 (no result: Biofilm kill mix)
O=C(Nc1sc2c(c1C(=O)O)CCC2)c1ccccc1	none (no result: Biofilm kill mix)
Cn1cc(C(=O)N/N=C/C2=C(N3CCOCC3)C(=C\c3ccccc3)/CC2)ccc1=O	none
O=C(NNC(=S)NCC1CCCO1)c1cccc(S(=O)(=O)N2CCOCC2)c1 (stereo not given)	none
CCOC(=O)c1ccc(NC(=O)c2ccc(C)c(S(=O)(=O)N3CCOCC3)c2)cc1	Arbovirus inh 33 (no result: Biofilm kill mix)
CC(C)=C1C2CCC1C1C(=O)N(c3nc(-c4ccccc4)c(C)s3)C(=O)C21 (stereo not given)	WT yeast gro inh 59
Cc1cc(C)c2nc(-c3ccccn3)cc(C(=O)Nc3ccc(S(=O)(=O)Nc4cc(C)on4)cc3)c2c1	none (no result: Biofilm kill mix)
C=CCOc1ccc(C2C(C(=O)c3ccco3)=C(O)C(=O)N2c2nnc(C)s2)cc1 (stereo not given)	none
COc1ccc(CNC(=O)C(C)c2ccc([N+](=O)[O-])cc2)cc1 (stereo not given)	none
CC1(C)CC(=O)C2=C(C1)N=c1s/c(=C/c3ccc(F)c(F)c3)c(=O)n1C2c1ccc(F)cc1 (stereo not given)	WT yeast gro inh 76 (no result: Biofilm kill mix)
CCN1/C(=C\C(=S)Nc2ccccc2)Sc2ccccc21	WT yeast gro inh 69
